# Data taken from PubChem BioAssay AID492974 (The Scripps Research Institute Molecular Screening Center, 2010).
# The source made the active and inactive calls.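 Rule for the calls: active = inhibition of the enzyme above 50%; inactive = the rest.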
# Molecular target: Aspartyl aminopeptidase (Plasmodium falciparum (isolate 3D7)) (UniProt Q8I2J3)
# Test: recombinant PfM18AAP inhibitors, late-stage follow-up, biochemical, fluorescence, powder samples, assay provider (AID 492974)
# Settings: H-Glu-NHMec fluorogenic substrate, at 5 µM, hits give high values
# Summary of the method: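 Assay system: recombinant PfM18AAP enzyme; reagent: H-Glu-NHMec at 50 µM; doses: single compound dose of 5 µM final; times: 10 min compound–enzyme preincubation, then 30 min kinetic read; signal: fluorescence, ex 370 nm / em 460 nm; benchmarks: uninhibited enzyme wells as high, enzyme-free wells as low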
# Chain of Aspartyl aminopeptidase (Plasmodium falciparum (isolate 3D7)) (Q8I2J3 whole entry, looked up): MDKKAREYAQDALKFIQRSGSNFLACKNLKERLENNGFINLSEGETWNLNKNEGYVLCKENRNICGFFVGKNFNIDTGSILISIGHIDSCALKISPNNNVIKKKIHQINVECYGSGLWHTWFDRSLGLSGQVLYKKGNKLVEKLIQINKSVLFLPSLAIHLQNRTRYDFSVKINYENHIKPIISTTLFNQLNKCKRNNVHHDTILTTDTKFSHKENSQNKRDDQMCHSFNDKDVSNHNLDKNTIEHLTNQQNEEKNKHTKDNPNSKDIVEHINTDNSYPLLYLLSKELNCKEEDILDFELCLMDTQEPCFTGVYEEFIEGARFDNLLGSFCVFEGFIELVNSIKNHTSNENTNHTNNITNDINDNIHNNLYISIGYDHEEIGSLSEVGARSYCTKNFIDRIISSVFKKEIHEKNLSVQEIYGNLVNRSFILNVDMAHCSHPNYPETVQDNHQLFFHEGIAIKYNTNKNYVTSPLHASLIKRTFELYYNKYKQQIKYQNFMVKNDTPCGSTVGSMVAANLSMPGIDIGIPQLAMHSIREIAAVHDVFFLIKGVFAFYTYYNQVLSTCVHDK
row,Structure (SMILES),inhibition
1,COc1ccc(C(=O)n2cnnc2N)cc1,4% (inactive)
2,O=C(O)c1ccc(O)c(O)c1,21% (inactive)
3,COC(=O)c1cc(C(=O)Nn2cnnc2)cc([N+](=O)[O-])c1,48% (inactive)
4,CCC(C)c1ccc(O)c(N)c1 (stereo unspecified),65%
5,COC(=O)CN(n1cnnc1)S(=O)(=O)c1ccccc1,0% (inactive)
6,Cc1ccc(Cl)cc1NC(=S)Nn1cnnc1,17% (inactive)
7,S=C(Nc1cc(Cl)ccc1Cl)Nn1cnnc1,24% (inactive)
8,Cc1ccc(-n2c(O)c(/C=N/n3cnnc3)c3ccccc3c2=O)cc1,18% (inactive)
9,O=c1c2c([N+](=O)[O-])cc([N+](=O)[O-])cc2sn1Cc1ccccc1,44% (inactive)
10,CC1(C)CC(=O)c2c(oc3cc(O)c(O)cc23)C1,29% (inactive)
11,Cc1ccc([N+](=O)[O-])cc1-c1[nH]c(-c2ccc(O)c(O)c2)nc1-c1ccccc1,83%
12,O=C(Nc1ccc(Cl)c(Cl)c1)Nn1cnnc1,63%
13,O=c1[nH]c(CSc2ncn[nH]2)nc2ccccc12,0% (inactive)
14,Cc1nc(-c2ccc(O)c(O)c2)cs1,74%
15,COc1cc(Br)cc(/C=N/c2ncn[nH]2)c1O,0% (inactive)
16,CCc1ccccc1NC(=S)Nn1cnnc1,6% (inactive)
17,O=C(O)CSc1ncn[nH]1,0% (inactive)
18,O=c1[nH]c(=S)[nH]c(O)c1/C=C1\C=c2ccccc2=N1,42% (inactive)
19,Oc1ccc(/C=C/c2cc(O)cc(O)c2)cc1,50%
20,O=S(=O)(Nn1cnnc1)c1ccccc1,10% (inactive)
21,Cc1ccc(Cl)cc1NC(=O)Nn1cnnc1,35% (inactive)
22,O=C(CNC(=O)c1ccccc1)NCCc1ccc(O)c(O)c1,50%
23,O=C(O)c1cn[nH]c1-n1cnnn1,2% (inactive)
24,O=C(Nn1cnnc1)c1ccccc1-c1ccccc1,21% (inactive)
25,CCN(CC)S(=O)(=O)c1ccc(C(=O)Nn2cnnc2)cc1,26% (inactive)
26,O=C(Nc1ccccc1Cl)Nn1cnnc1,35% (inactive)

row,Structure (SMILES),inhibition
1,COc1cc([N+](=O)[O-])ccc1NC(=S)Nn1cnnc1,52%
2,Cc1cccc(NC(=S)Nn2cnnc2)c1C,13% (inactive)
3,O=C(CSc1nnc(-c2ccccc2)o1)Nn1cnnc1,58%
4,O=c1c(O)c(-c2ccc(O)c(O)c2)oc2cc(O)cc(O)c12,43% (inactive)
5,O=C(CSc1ncn[nH]1)Nc1nc(-c2ccccc2)ns1,7% (inactive)
6,Oc1ccc(-c2cn3ccccc3n2)cc1O,42% (inactive)
7,O=[N+]([O-])c1cc([N+](=O)[O-])c2cccnc2c1Oc1ccccc1O,16% (inactive)
8,O=C(Nc1ccc([N+](=O)[O-])cc1)Nn1cnnc1,59%
9,Cc1c(Cl)cccc1NC(=O)Nn1cnnc1,10% (inactive)
10,Oc1ccc(-c2csc(-c3ccccc3)n2)cc1O,90%
11,Oc1cc(O)c2c(c1)O[C@H](c1ccc(O)c(O)c1)[C@H](O)C2,49% (inactive)
12,COc1ccc(NC(=O)NNC(=O)CCc2ccc(O)c(O)c2)cc1OC,23% (inactive)
13,CCOC(=O)C1=C(CS(=O)(=O)c2ccc(F)cc2)NC(=O)NC1c1ccc(O)c(O)c1 (stereo unspecified),58%
14,O=C(Nc1cccc(Cl)c1Cl)Nn1cnnc1,29% (inactive)
15,CC1=NNC(=O)/C1=C\c1cn(-c2ccccc2)nc1-c1ccc(F)cc1,9% (inactive)
16,Cc1cc(OCC(=O)Nn2cnnc2)ccc1Br,55%
17,CN1C(=O)N(c2cccc3ccccc23)C(n2cncn2)C1(C)C (stereo unspecified),5% (inactive)
18,CC1(C)CC2(CC(c3ccccc3F)c3ccc(O)c(O)c3O2)NC(=S)N1 (stereo unspecified),50%
19,Cc1cc(C)n2c(=S)[nH]nc2n1,30% (inactive)
20,O=C(Nc1ccc(Cl)cc1Cl)Nn1cnnc1,48% (inactive)
21,COc1cccc2c(SCC(=O)N/N=C/c3ccc(O)c(O)c3)cc(C)nc12,51%
22,O=C(CSc1nc2ccccc2c(=O)[nH]1)c1ccc(O)c(O)c1,10% (inactive)
23,CC(C)n1c(SCC(=O)Nc2nncs2)nnc1-c1ccco1,5% (inactive)
24,Oc1ccc(CCNc2c3ccccc3nc3ccccc23)cc1O,52%
25,COc1ccc(Cl)cc1NC(=O)Nn1cnnc1,22% (inactive)
26,O=C(CSc1ncn[nH]1)OCN1C(=O)c2ccccc2C1=O,0% (inactive)

row,Structure (SMILES),inhibition
1,Oc1ccc(-c2csc(-c3cccnc3)n2)cc1O,81%
2,COc1ccc2nc(C)cc(SCC(=O)N/N=C/c3ccc(O)c(O)c3)c2c1,63%
3,O=C(Nc1ccc(Br)cc1Cl)Nn1cnnc1,71%
4,O=C(Nn1cnnc1)c1csc2ccccc12,22% (inactive)
5,O=C(Nc1cc(Cl)ccc1Cl)Nn1cnnc1,54%
6,O=C(NC(=S)Nn1cnnc1)c1ccccc1Br,15% (inactive)
7,CN1CCc2cccc3c2[C@@H]1Cc1ccc(O)c(O)c1-3,35% (inactive)
8,Cc1cc(C)cc(C(=O)n2cnnc2N)c1,0% (inactive)
9,Br/C(C=Nn1cnnc1)=C\c1ccccc1,17% (inactive)
10,O=C(CSc1nn(-c2ccccc2)c(=S)s1)Nn1cnnc1,15% (inactive)
11,OC(Cn1cnnc1)c1ccccc1 (stereo unspecified),19% (inactive)
12,COC(=O)CN(n1cnnc1)S(=O)(=O)c1ccccc1Cl,26% (inactive)
13,O=C(COc1ccccc1C(=O)N/N=C/c1ccc(O)c(O)c1)N/N=C/c1ccc(O)c(O)c1,76%
14,COc1cccc(-c2cc(C(=O)Nn3cnnc3)c3ccccc3n2)c1,25% (inactive)
15,Nc1nncn1C(=O)CCCOc1ccc(Cl)cc1Cl,0% (inactive)
16,CS(=O)(=O)c1ccc2c(c1)sc1nc(=O)c(/C=C3/C=CC(=O)C(O)=C3)c(N)n12,55%
17,COC(=O)CN(n1cnnc1)S(=O)(=O)c1ccc(C)cc1,0% (inactive)
18,NCCc1ccc(O)c(O)c1,40% (inactive)
19,Cc1ccc(NC(=S)Nn2cnnc2)c(C)c1,3% (inactive)
20,Cc1nc2ccccn2c1C(=O)NNC(=O)Nc1ccccc1,11% (inactive)
21,COc1cc([N+](=O)[O-])ccc1NC(=O)Nn1cnnc1,4% (inactive)
22,Cc1cc(=O)[nH]c(SCC(=O)c2ccc(O)c(O)c2)n1,0% (inactive)
23,Oc1ccc(C2=Nn3c(nnc3-c3ccco3)SC2)cc1O,52%
24,O=C(Nc1cccc(C(F)(F)F)c1)Nn1cnnc1,27% (inactive)
